Screens: PubChem BioAssay, The Scripps Research Institute Molecular Screening Center
Only some compounds are listed: those with a hit (about 3% of all), similar ones and a draw of the others.
Wee1 degr inh: Wee1 degradation inhibitors, primary screen, cell-based, HeLa, Wee1K328M-luciferase, luminescence | reporter increase, % at 5 µM | hit rate 1.2% among 220,000 | HeLa Luc-Wee1K328M stability; 100% = proteasome inhibitor MG132 effect;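 active = activation above the mean of all tested compounds plus 3 SD, set per screening run, cut at about 8.8% in these data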;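 also: cells exposed to compound for 20 h before luminescence read; 0% = DMSO alone and 100% = MG132 at 30 µM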
Hsp70 activator: Hsp70 transcriptional activators, primary screen, cell-based, HeLa, Hsp70 promoter luciferase, luminescence, 10 µM; HeLa Hsp70 promoter luciferase reporter; scaled: vehicle 0, proteasome-inhibitor control 100%; hit rate 0.04% among 200,000; activation, % at 10 µM; AID 1203, 2008;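 active = activation above the mean across all tested compounds plus 3 SD, cutoff set per campaign, cut at about 5.5% in these data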;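 also: 100% = MG132 at 30 µM as the positive control and 0% = DMSO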
NPY Y1 blocker: NPY-Y1 receptor antagonists, primary screen, cell-based; HEK293-CNG Y1 cells, membrane potential fluorescence; NPY at EC95, then isoproterenol; hit rate 1% among 200,000; inhibition, % at 3.6 µM; Neuropeptide Y receptor type 1 (Homo sapiens), P25929; AID 1040, 2008;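 active = inhibition above the campaign mean inhibition of all tested compounds plus 3 SD, cut at about 20% in these data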;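 also: 0% = DMSO wells given NPY plus isoproterenol and 100% = isoproterenol alone without NPY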
Target sequence (P25929 whole entry, looked up): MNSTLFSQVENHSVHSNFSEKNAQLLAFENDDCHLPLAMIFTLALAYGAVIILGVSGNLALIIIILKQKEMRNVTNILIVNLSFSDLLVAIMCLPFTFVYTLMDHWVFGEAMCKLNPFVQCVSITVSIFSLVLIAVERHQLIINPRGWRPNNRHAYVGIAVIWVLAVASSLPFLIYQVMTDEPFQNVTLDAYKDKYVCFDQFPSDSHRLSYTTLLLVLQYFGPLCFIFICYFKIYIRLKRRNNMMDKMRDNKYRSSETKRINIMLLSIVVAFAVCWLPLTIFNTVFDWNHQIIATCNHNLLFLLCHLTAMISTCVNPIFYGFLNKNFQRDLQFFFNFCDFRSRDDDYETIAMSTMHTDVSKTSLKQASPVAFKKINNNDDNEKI
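Material: Y1- and CNG-channel-expressing HEK293 cells / Probe or stimulus: NPY 25 nM then isoproterenol 1 µM plus Ro 20-1724 25 µM / Doses: 3.6 µM single dose, DMSO 0.4% / Schedule: compound incubation 1 h at room temperature, readout 45 min post-stimulation / Signal: membrane potential fluorescence / Benchmarks: isoproterenol-only wells as full block versus NPY-plus-isoproterenol wells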
NPY-Y2 antag: NPY-Y2 receptor antagonists, primary screen, cell-based; Neuropeptide Y receptor type 2 (Homo sapiens), P49146; NPY-Y2 expressing cells, antagonist mode; inhibition, % at 2.7 µM; hit rate 0.99% among 140,000; in the data active = inhibition above about 17%;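 also: 0% = vehicle with agonist challenge and 100% = reference antagonist with challenge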
NPY-Y1 PAM-ag: NPY-Y1 receptor potentiators or agonists, primary screen, cell-based; NPY-Y1 expressing cells, potentiator/agonist activation; activation, % at 3.6 µM; Neuropeptide Y receptor type 1 (Homo sapiens), P25929; hit rate 0.37% among 220,000; AID 1304, 2008; in the data active = activation above about 33%, passing the limit was not always enough;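 also: cells stimulated with NPY at EC10 then isoproterenol at EC100; 0% = low agonist plus stimulus and 100% = saturating agonist plus stimulus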
NPY-Y2 PAM-ag: NPY-Y2 potentiators or agonists, primary screen, cell-based; Neuropeptide Y receptor type 2 (Homo sapiens), P49146; cells expressing NPY-Y2, potentiator/agonist read-out; activation, % at 3.6 µM; hit rate 0.45% among 220,000; AID 1359, 2008; in the data active = activation above about 27%;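 also: cells stimulated with NPY near EC25 plus isoproterenol at EC100; 0% = vehicle plus submaximal agonist and 100% = vehicle plus saturating agonist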
NPY-Y1 pot conf: NPY-Y1 potentiators or agonists, confirmation, cell-based | shares compounds with NPY-Y1 PAM-ag | hit rate 20% among 280 | cell-based NPY-Y1 potentiator/agonist assay | activation, % at 3.6 µM | AID 1546, 2009; in the data active = activation above about 45%;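 also: cells challenged with NPY at its EC10 plus isoproterenol stimulus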
NPY-Y2 counter: NPY-Y2 potentiators or agonists, counter-screen for NPY-Y1 potentiator project, cell-based, fluorescence; HEK293-CNG cells, membrane-potential fluorescence (FLIPR), 1536-well; shares compounds with NPY-Y1 PAM-ag; activation, % at 3.6 µM; hit rate 20% among 280; in the data active = activation above about 33%
NPY-Y1 agonist: NPY-Y1 direct agonists without NPY, confirmation, counter-screen for NPY-Y1 potentiator project, cell-based, fluorescence | shares compounds with NPY-Y1 PAM-ag | HEK293 Y1-CNGC, membrane potential fluorescence, agonist mode | activation, % at 3.6 µM | hit rate 50% among 280;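 active = percent activation above the mean of DMSO-only control wells plus 3 SD of those wells, cut at about 18% in these data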;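 also: cells challenged with isoproterenol plus Ro 20-1724 with no NPY in test wells; Y1 agonism lowers isoproterenol-driven cAMP and reduces probe fluorescence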
NPY-Y2 ag: NPY-Y2 direct agonists without NPY, counter-screen for NPY-Y1 potentiator project, cell-based, fluorescence; activation, % at 3.6 µM; shares compounds with NPY-Y1 PAM-ag; AID 1698, 2009; hit rate 67% among 280; HEK293 Y2-CNGC, membrane potential fluorescence, agonist mode;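 active = activation above the solvent-only control wells' mean plus 3 SD, cut at about 11% in these data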;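 also: 0% = DMSO with isoproterenol and 100% = 40 nM NPY maximal response; agonism lowers cAMP so well fluorescence drops in active wells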
CNGC counter: CNGC cAMP sensor activity inhibitors, counter-screen for NPY-Y1 potentiator/agonist project, cell-based, HEK293-CNG parental, membrane potential fluorescence, Y1 set; shares compounds with NPY-Y1 PAM-ag; isoproterenol cAMP; inhibition, % at 3.6 µM; hit rate 42% among 280;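 active = inhibition above the mean of stimulated solvent-only control wells plus 3 SD, cut at about 22% in these data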;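 also: 0% = isoproterenol-stimulated DMSO wells and 100% = unstimulated DMSO wells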
* hit, by the source's call; x = no result shown.

SMILES	Wee1 degr inh	Hsp70 activator	NPY Y1 blocker	NPY-Y2 antag	NPY-Y1 PAM-ag	NPY-Y2 PAM-ag	NPY-Y1 pot conf	NPY-Y2 counter	NPY-Y1 agonist	NPY-Y2 ag	CNGC counter
[O-]/C(=C(\C(=S)Nc1ccc(SC(F)F)cc1)[n+]1ccccc1)c1cc(Cl)ccc1Cl	-1	0	-12	x	47*	26	62*	35*	38*	25*	49*
CCCn1c(CCC(=O)O)nc2cc(S(=O)(=O)N(CC)CC)ccc21	-2	x	x	x	16	-11	x	x	x	x	x
CCC(CC)c1nn2c(N)c(/C=C3\C=Nc4ccccc43)c(=O)nc2s1	-2	x	x	x	73*	12	95*	82*	97*	85*	46*
O=C(CSC1=Nc2ccccc2C2CC=NN12)Nc1ccc2c(c1)OCO2 (stereo not given)	-2	0	7	x	-11	-27	x	x	x	x	x
Cc1cc(C)c(/C([O-])=C(/C(=S)Nc2ccc(SC(F)F)cc2)[n+]2ccccc2)cc1C	-2	0	1	x	40*	27	69*	47*	52*	52*	56*
CC(C)N=C1NN=C(c2ccc(Cl)c(Cl)c2)CS1	0	0	1	x	49*	9	-1	-3	-4	2	4
CSc1ccc(C2NC(=O)c3c(sc4c3CCN(C)C4)N2)cc1 (stereo not given)	0	0	3	2	42*	8	4	0	-6	-3	3
Cc1nc(-c2cccc(-c3noc(C)n3)c2)no1	-3	0	1	2	38*	-9	-5	-1	-3	-7	-8
O=C(CSCc1ccccc1)N1CCN(c2ccc(F)cc2)CC1	-1	0	-3	8	2	-11	x	x	x	x	x
NS(=O)(=O)c1ccc(CCNc2ncnc3c2c(-c2ccccc2)cn3-c2ccc(F)cc2)cc1	-2	0	-6	-1	105*	-7	6	-2	-5	3	5
CCOc1ccccc1NC(=O)C1C2C=CC(O2)C1C(=O)O (stereo not given)	0	0	1	2	57*	11	9	0	-9	5	-2
Clc1ccc(CSc2nnc(-c3cccnc3)o2)cc1	2	0	-3	1	-16	-19	x	x	x	x	x
COC(=O)C(NC(=O)c1ccc(Cl)cc1)(Nc1nc(C)cs1)C(F)(F)F (stereo not given)	0	0	1	1	-27	-18	x	x	x	x	x
CS(=O)(=O)NCCSCc1ccco1	4	0	-7	2	5	8	x	x	x	x	x
O=C(N/N=C/c1ccc2c(c1)OCO2)C(O)c1ccccc1 (stereo not given)	2	0	-6	3	7	1	x	x	x	x	x
CC(NC(=O)c1ccc(F)cc1)C(=O)NC1=NCCS1 (stereo not given)	-1	0	-3	x	6	-1	x	x	x	x	x
COc1ccc(OC)c2sc(NC(=O)c3ccc(S(=O)(=O)N(C)C)cc3)nc12	-2	0	-3	-4	34*	-3	20	5	12	18*	17
